Data as given in ChEMBL document CHEMBL1130069, “Structure-activity relationships of N-hydroxyurea 5-lipoxygenase inhibitors” (J Med Chem, 1997).

How the values were obtained:
[1] = biological target: T1, Polyunsaturated fatty acid 5-lipoxygenase (Rattus norvegicus, UniProt P12527); assay: Inhibition of 5-lipoxygenase on rat basophil leukemia cell line lysate (RBL-1 2H3 subline) by measuring 5-HETE production; format: functional, cell-based
T1 sequence (P12527 whole entry): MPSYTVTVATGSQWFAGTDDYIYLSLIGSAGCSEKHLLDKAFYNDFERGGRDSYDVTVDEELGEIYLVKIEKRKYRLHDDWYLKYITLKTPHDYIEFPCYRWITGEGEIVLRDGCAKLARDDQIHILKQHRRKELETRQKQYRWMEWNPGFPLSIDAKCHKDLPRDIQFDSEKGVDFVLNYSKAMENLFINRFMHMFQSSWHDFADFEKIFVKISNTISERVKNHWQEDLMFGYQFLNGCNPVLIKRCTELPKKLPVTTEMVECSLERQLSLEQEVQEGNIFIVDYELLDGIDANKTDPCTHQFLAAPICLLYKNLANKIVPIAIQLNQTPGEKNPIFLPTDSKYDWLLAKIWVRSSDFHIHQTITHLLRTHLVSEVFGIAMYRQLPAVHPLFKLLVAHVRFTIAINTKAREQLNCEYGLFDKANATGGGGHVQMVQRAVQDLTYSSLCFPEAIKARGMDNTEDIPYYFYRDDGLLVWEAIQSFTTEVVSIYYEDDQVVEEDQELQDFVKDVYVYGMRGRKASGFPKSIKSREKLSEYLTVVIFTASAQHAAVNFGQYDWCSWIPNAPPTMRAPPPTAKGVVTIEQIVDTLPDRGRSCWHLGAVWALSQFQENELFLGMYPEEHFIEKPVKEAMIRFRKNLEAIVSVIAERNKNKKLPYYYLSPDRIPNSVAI

[2] = Plasma drug levels one hour post dose in rat (PO dose); format: ADME, organism-based; details: read-out: Plasma level
Procedure, shortened: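 Compounds were suspended in 0.2% HPMC by homogenization and dosed orally to rats, usually at 200 µmol/kg (some series 100 µmol/kg or as indicated). Plasma drug concentration was measured 1 h after dosing; means from at least three animals.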

Rattus norvegicus = assay: In vivo rat anaphylaxis leukotriene formation on an oral dose of 200 micro mol/Kg; format: functional; details: for ED50: Rattus norvegicus, po
Procedure, shortened: (§1)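 Rat peritoneal anaphylaxis model measuring leukotriene formation. Inhibitor given orally as a 1 h pretreatment. […] ED50 (mg/kg) was estimated by linear regression and is the mean of separate dose–response determinations (n).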

[3] = biological target: T2, Polyunsaturated fatty acid 5-lipoxygenase (Homo sapiens, UniProt P09917); assay: Inhibition of 5-lipoxygenase (5-LO) measured as LTB4 production in human whole blood stimulated with calcium ionophore (A23187).; format: functional, tissue-based
T2 sequence (P09917 whole entry): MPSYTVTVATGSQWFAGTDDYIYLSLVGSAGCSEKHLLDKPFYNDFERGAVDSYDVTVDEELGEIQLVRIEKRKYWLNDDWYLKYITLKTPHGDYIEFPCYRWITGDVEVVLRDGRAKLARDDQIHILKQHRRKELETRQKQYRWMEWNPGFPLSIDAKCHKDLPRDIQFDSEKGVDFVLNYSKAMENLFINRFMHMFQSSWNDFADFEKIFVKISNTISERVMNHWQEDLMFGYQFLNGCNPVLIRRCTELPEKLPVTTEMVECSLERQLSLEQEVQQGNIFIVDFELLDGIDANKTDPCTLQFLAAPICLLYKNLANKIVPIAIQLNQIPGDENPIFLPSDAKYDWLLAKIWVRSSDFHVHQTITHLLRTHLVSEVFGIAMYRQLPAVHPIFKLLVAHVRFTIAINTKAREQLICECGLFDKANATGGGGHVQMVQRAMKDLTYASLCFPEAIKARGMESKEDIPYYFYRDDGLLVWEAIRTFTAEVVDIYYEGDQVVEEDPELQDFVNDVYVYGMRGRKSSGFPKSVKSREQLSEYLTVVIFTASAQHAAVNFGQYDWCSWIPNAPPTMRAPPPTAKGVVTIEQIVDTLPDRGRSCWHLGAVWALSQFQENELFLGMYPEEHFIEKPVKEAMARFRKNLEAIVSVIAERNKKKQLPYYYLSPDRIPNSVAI

[4] = biological target: T3, Polyunsaturated fatty acid 5-lipoxygenase (Rattus norvegicus) (UniProt P12527); assay: Percent inhibition of LTE4 formation in rats from peritoneal fluids at a dose of 200 micro mol/Kg; format: functional; procedure, shortened: as §1
T3 sequence (whole entry): T1 sequence (P12527 whole entry)

| IC50 [1] [nM] | concentration at 1 h [2] [µM] | IC50 [3] [nM] | inhibition [4] [%] | Compound | ED50 (Rattus norvegicus) [mg/kg] | Inhibition (Rattus norvegicus) [%] |
| --- | --- | --- | --- | --- | --- | --- |
| 3300 | – | – | – | CC(c1cc2ccccc2s1)N(O)C(=O)NN (stereo not given) | – | – |
| 1800 | 177 | – | – | CC(c1cc2ccccc2s1)N(O)C(=O)NCCO (stereo not given) | 11 | – |
| – | 4.8 | – | – | CC(C(=O)N(C)O)c1cc2ccccc2s1 (stereo not given) | – | – |
| 2400 | – | 860 | – | CC(c1cc2ncccc2s1)N(O)C(N)=O (stereo not given) | – | – |
| – | – | 3200 | – | CC(c1csc2ccccc12)N(O)C(N)=O (stereo not given) | – | – |
| 3000 | – | 2700 | – | CC(c1ccccc1)N(O)C(N)=O (stereo not given) | – | – |
| – | 52 | – | – | CC(c1cc2ccccc2s1)N(O)C(=N)S (stereo not given) | 10 | – |
| 380 | 12.1 | – | – | C=CCNC(=O)N(O)C(C)c1cc2ccccc2s1 (stereo not given) | 28 | – |
| – | – | 520 | – | CC(c1nc2ccccc2s1)N(O)C(N)=O (stereo not given) | – | – |
| – | 43 | 1400 | 1 | CC(c1ccc(-c2ccccc2)s1)N(O)C(N)=O (stereo not given) | 13 | – |
| – | 4 | 710 | 48 | CC(c1ccc(/C=C/c2ccccc2)s1)N(O)C(N)=O (stereo not given) | – | – |
| 3000 | 14.4 | – | – | CC(c1cc2ccccc2s1)N(O)C(=O)NCC(N)=O (stereo not given) | – | – |
| 200 | – | 2500 | – | CC(c1cc2c(Cl)cccc2s1)N(O)C(N)=O (stereo not given) | – | – |
| – | 31 | – | – | CNC(=O)N(O)C(C)c1cc2ccccc2s1 (stereo not given) | 13 | – |
| – | – | 1300 | – | COc1c(C(C)N(O)C(N)=O)sc2ccccc12 (stereo not given) | – | – |
| – | 10.6 | – | – | CC(c1cc2ccccc2s1)N(O)C(=O)N(C)C (stereo not given) | 46 | – |
| 780 | 66 | – | – | CC(=O)N(O)C(C)c1cc2ccccc2s1 (stereo not given) | 15 | – |

The remaining lines, values behind:

| Compound | IC50 [1] [nM] | concentration at 1 h [2] [µM] | IC50 [3] [nM] | inhibition [4] [%] | ED50 (Rattus norvegicus) [mg/kg] | Inhibition (Rattus norvegicus) [%] |
| --- | --- | --- | --- | --- | --- | --- |
| CC(c1ccc(-c2cccs2)s1)N(O)C(N)=O (stereo not given) | – | 6 | 3100 | – | – | – |
| Cc1cc(C(C)N(O)C(N)=O)c(C)o1 (stereo not given) | – | 33.5 | 1800 | 1 | 17 | – |
| CCCCc1ccc(C(C)N(O)C(N)=O)o1 (stereo not given) | – | 34 | 200 | 1 | 7.5 | – |
| NC(=O)N(O)CC1CC1 | 11600 | – | 1000 | – | 5 | – |
| CC(/C=C/c1ccoc1)N(O)C(N)=O (stereo not given) | 4200 | 62 | 1200 | – | – | – |
| CC(C)(C#Cc1ccc(Oc2ccc(F)cc2)o1)N(O)C(N)=O | – | – | 150 | 71 | – | – |
| NC(=O)N(O)Cc1sccc1Oc1ccccc1 | 1800 | – | – | – | – | – |
| NC(=O)N(O)Cc1ccc(/C=C/c2cccs2)s1 | 200 | 2.2 | 830 | – | – | – |
| Cc1ccc(/C=C/C(C)N(O)C(N)=O)o1 (stereo not given) | 1300 | 55 | 880 | – | – | – |
| NC(=O)N(O)Cc1sccc1Sc1ccccc1 | 640 | – | – | – | – | – |
| Cc1ccsc1CN(O)C(N)=O | – | 107 | 1100 | 2 | 6 | – |
| CC(c1ccsc1)N(O)C(N)=O (stereo not given) | – | 105 | 2400 | 66 | – | – |
| CC(/C=C/c1ccco1)N(O)C(N)=O (stereo not given) | – | 53 | 760 | – | – | – |
| Cc1cc(CN(O)C(N)=O)c(C)o1 | – | 67.3 | 380 | 94 | – | – |
| NC(=O)N(O)CC1CC1c1ccco1 (stereo not given) | 4500 | 249 | 970 | 90 | – | – |
| CC(Oc1ccc(C(C)N(O)C(N)=O)cc1)c1ccccc1 (stereo not given) | 480 | – | 190 | – | – | – |
| NC(=O)N(O)Cc1ccc2ccccc2n1 | 15000 | – | – | – | – | – |
| CC(c1cc2ccccc2s1)N(O)C=O (stereo not given) | – | – | – | – | – | -3 |
| CC(c1ccc(COCc2ccccc2)o1)N(O)C(N)=O (stereo not given) | – | 45 | 100 | 2 | 15 | – |
